Data published in ChEMBL document CHEMBL2384995, “Discovery of highly potent triazole antifungal derivatives by heterocycle-benzene bioisosteric replacement” (Eur J Med Chem, 2013).
In brackets after ≈: the same amount, converted by molar mass.

Legend:
[1] = AUC (0 to infinity) in Sprague-Dawley rat at 15 mg/kg, po by LC/MS/MS analysis; assay type: ADME, organism-based; parameters: time infinity, dose 15 mg/kg, route oral; conditions: plasma
In short: (§1)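 Single oral dose of 15 mg/kg in Sprague-Dawley rats. Blood was drawn from the orbital venous plexus at several time points and plasma drug levels were quantified by LC/MS/MS, from which the pharmacokinetic parameters were obtained.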

[2] = Half life in Sprague-Dawley rat at 15 mg/kg, po by LC/MS/MS analysis; assay type: ADME, organism-based; parameters: dose 15 mg/kg, route oral; conditions: in vivo; in short: as §1
[3] = Cmax in Sprague-Dawley rat at 15 mg/kg, po by LC/MS/MS analysis; assay type: ADME, organism-based; parameters: dose 15 mg/kg, route oral; conditions: in vivo; in short: as §1
[4] = Tmax in Sprague-Dawley rat at 15 mg/kg, po by LC/MS/MS analysis; assay type: ADME, organism-based; parameters: dose 15 mg/kg, route oral; conditions: in vivo; in short: as §1
Candida tropicalis = assay: Antifungal activity against Candida tropicalis after 24 hrs by NCCLS method; assay type: functional
In short: (§2)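 Broth microdilution in 96-well plates following NCCLS recommendations, using ATCC strains or clinical isolates. Compounds were dissolved in DMSO and serially diluted in growth medium. Yeast plates were incubated at 35 °C and read at 24 h. MIC80 is the lowest concentration giving turbidity of […] inhibition relative to the drug-free growth control.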

Aspergillus fumigatus = assay: Antifungal activity against Aspergillus fumigatus after 7 days by NCCLS method; assay type: functional; conditions: 168 h
In short: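 Microtest-plate serial dilution per NCCLS, with the strain taken from ATCC or a clinical source. Compounds were prepared in DMSO and serially diluted in growth medium. Growth was read after 7 days. The endpoint is the lowest concentration producing ≥80% turbidity inhibition versus the untreated growth control.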

Cryptococcus neoformans [5] = assay: Ratio of fluconazole MIC80 to compound MIC80 for Cryptococcus neoformans; assay type: functional
Candida albicans = assay: Antifungal activity against Candida albicans after 24 hrs by NCCLS method; assay type: functional; in short: as §2
Trichophyton rubrum [6] = assay: Antifungal activity against Trichophyton rubrum by NCCLS method; assay type: functional
In short: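 Dermatophyte MIC by NCCLS broth serial dilution in 96-well plates, using an ATCC or clinical isolate. DMSO solutions were serially diluted in growth medium and incubated at 28 °C.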

Cryptococcus neoformans [7] = assay: Antifungal activity against Cryptococcus neoformans after 72 hrs by NCCLS method; assay type: functional
In short: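 NCCLS serial-dilution MIC assay in 96-well plates against an ATCC or clinical yeast isolate. Test agents were taken up in DMSO and diluted serially in growth medium. Plates were held at 35 °C and growth was scored at 72 h. MIC80 is the lowest concentration reducing turbidity by at least 80% compared with the control culture.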

Trichophyton rubrum [8] = assay: Ratio of fluconazole MIC80 to compound MIC80 for Trichophyton rubrum; assay type: functional
[9] = Candida albicans, 24 h, read-out: MIC80
[10] = Cryptococcus neoformans, 72 h, read-out: MIC80

Compound	AUC(0-inf) [1] [ng·h/mL]	half-life [2] [h]	Cmax [3] [ng/mL]	Tmax [4] [h]	MIC80 (Candida tropicalis) [µg/mL]	MIC80 (Aspergillus fumigatus) [µg/mL]	Ratio (Cryptococcus neoformans [5])	MIC80 (Candida albicans) [µg/mL]	MIC80 (Trichophyton rubrum [6]) [µg/mL]	MIC80 (Cryptococcus neoformans [7]) [µg/mL]	Ratio (Trichophyton rubrum [8])	MIC80 (Candida albicans; [9]) [µg/mL]	MIC80 (Cryptococcus neoformans [7]; [10]) [µg/mL]
CN(Cc1ccc(I)cc1)CC(O)(Cn1cncn1)c1ccc(F)cc1F (stereo not drawn)	546	1.38	297	0.9	–	–	–	–	–	–	–	–	–
OC(CN1CCN(Cc2nc3ccccc3s2)CC1)(Cn1cncn1)c1ccc(F)cc1F (racemic)	1420	1.27	508	0.8	0.004 (≈ 0.0085 µM)	64 (≈ 136 µM)	125	0.016 (≈ 0.034 µM)	0.0625 (≈ 0.133 µM)	0.016 (≈ 0.034 µM)	16	–	–
CN(Cc1cccs1)CC(O)(Cn1cncn1)c1ccc(F)cc1F (racemic)	–	–	–	–	0.125 (≈ 0.343 µM)	16 (≈ 43.9 µM)	125	–	1 (≈ 2.74 µM)	–	–	1 (≈ 2.74 µM)	0.016 (≈ 0.0439 µM)
CN(Cc1ccco1)CC(O)(Cn1cncn1)c1ccc(F)cc1F (racemic)	–	–	–	–	0.016 (≈ 0.0459 µM)	64 (≈ 184 µM)	32	–	1 (≈ 2.87 µM)	–	–	0.0625 (≈ 0.179 µM)	0.0625 (≈ 0.179 µM)
CN(Cc1ccc2ccccc2n1)CC(O)(Cn1cncn1)c1ccc(F)cc1F (racemic)	–	–	–	–	1 (≈ 2.44 µM)	> 64	8	–	4 (≈ 9.77 µM)	–	–	4 (≈ 9.77 µM)	0.25 (≈ 0.611 µM)
CN(Cc1ccccn1)CC(O)(Cn1cncn1)c1ccc(F)cc1F (racemic)	–	–	–	–	0.0625 (≈ 0.174 µM)	> 64	8	–	4 (≈ 11.1 µM)	–	–	1 (≈ 2.78 µM)	0.25 (≈ 0.696 µM)
CN(Cc1nc2ccccc2[nH]1)CC(O)(Cn1cncn1)c1ccc(F)cc1F (racemic)	–	–	–	–	0.25 (≈ 0.627 µM)	> 64	–	–	> 64	–	–	4 (≈ 10 µM)	16 (≈ 40.2 µM)
OC(CN1CCN(Cc2cccs2)CC1)(Cn1cncn1)c1ccc(F)cc1F (racemic)	–	–	–	–	0.016 (≈ 0.0381 µM)	16 (≈ 38.1 µM)	8	–	4 (≈ 9.54 µM)	–	–	0.0625 (≈ 0.149 µM)	0.25 (≈ 0.596 µM)
OC(CN1CCN(Cc2ccc3ccccc3n2)CC1)(Cn1cncn1)c1ccc(F)cc1F (racemic)	–	–	–	–	0.016 (≈ 0.0344 µM)	2 (≈ 4.31 µM)	32	–	0.25 (≈ 0.538 µM)	–	–	1 (≈ 2.15 µM)	0.0625 (≈ 0.135 µM)
OC(CN1CCN(Cc2ccccn2)CC1)(Cn1cncn1)c1ccc(F)cc1F (racemic)	–	–	–	–	1 (≈ 2.41 µM)	16 (≈ 38.6 µM)	2	–	1 (≈ 2.41 µM)	–	–	0.0625 (≈ 0.151 µM)	1 (≈ 2.41 µM)
OC(CN1CCN(Cc2nc3ccccc3[nH]2)CC1)(Cn1cncn1)c1ccc(F)cc1F (racemic)	–	–	–	–	1 (≈ 2.21 µM)	> 64	–	–	64 (≈ 141 µM)	–	–	4 (≈ 8.82 µM)	16 (≈ 35.3 µM)
OC(CN1CCN(Cc2nc3ccccc3o2)CC1)(Cn1cncn1)c1ccc(F)cc1F (racemic)	–	–	–	–	0.004 (≈ 0.0088 µM)	0.25 (≈ 0.55 µM)	32	–	0.25 (≈ 0.55 µM)	–	4	0.0625 (≈ 0.138 µM)	0.0625 (≈ 0.138 µM)
OC(CN1CCN(Cc2nc3ccccc3s2)CC1)(Cn1cncn1)c1ccc(F)cc1F (single isomer, unassigned; (+))	–	–	–	–	–	–	–	0.0625 (≈ 0.133 µM)	–	0.0625 (≈ 0.133 µM)	–	–	–
OC(CN1CCN(Cc2nc3ccccc3s2)CC1)(Cn1cncn1)c1ccc(F)cc1F (stereo in doubt; (-)-8f)	–	–	–	–	–	–	–	<0.016	–	<0.016	–	–	–
OC(Cn1cncn1)(Cn1cncn1)c1ccc(F)cc1F [FLUCONAZOLE]	–	–	–	–	4 (≈ 13.1 µM)	> 64	–	–	1 (≈ 3.27 µM)	–	–	0.25 (≈ 0.816 µM)	2 (≈ 6.53 µM)
